Experimental data from ChEMBL document CHEMBL1154537, “Synthesis and evaluation of pyrido-thieno-pyrimidines as potent and selective Cdc7 kinase inhibitors” (Bioorg Med Chem Lett, 2009).
The source made the active and inactive calls. No cut-off for these calls is given here.

Columns and labels:
[1] = biological target: T1, CDC7/DBF4 (Cell division cycle 7-related protein kinase/Activator of S phase kinase) (Homo sapiens, UniProt O00311); assay: Inhibition of human recombinant Cdc7/Dbf4 by IMAP assay; assay type: protein-complex assay
[2] = Permeability in human Caco-2 cells; assay type: ADME, cell-based; conditions: read-out: permeability
[3] = Solubility at pH 6.5; assay type: physicochemical; conditions: buffer
[4] = biological target: T1, CDC7/DBF4 (Cell division cycle 7-related protein kinase/Activator of S phase kinase); assay: Inhibition of human recombinant Cdc7/Dbf4 by HTRF assay
[5] = biological target: Cyclin-dependent kinase 1/cyclin B1 (Homo sapiens, UniProt P06493); assay: Inhibition of human CDK1/Cyclin B by IMAP assay; assay type: protein-complex assay
[6] = biological target: Cyclin-dependent kinase 2 (Homo sapiens, UniProt P24941); assay: Inhibition of human CDK2/Cyclin E by IMAP assay
[7] = Inhibition of human CDK4/Cyclin D by IMAP assay
[8] = biological target: RAC-alpha serine/threonine-protein kinase (Homo sapiens, UniProt P31749); assay: Inhibition of human AKT by IMAP assay
[9] = Inhibition of human PKA by IMAP assay
[10] = biological target: Protein kinase C alpha type (Homo sapiens, UniProt P17252); assay: Inhibition of human PKCalpha by IMAP assay
[11] = biological target: Protein kinase C delta type (Homo sapiens, UniProt Q05655); assay: Inhibition of human PKCdelta by IMAP assay
[12] = biological target: Mitogen-activated protein kinase 1 (Homo sapiens, UniProt P28482); assay: Inhibition of human ERK2 by IMAP assay
[13] = biological target: T2, Serine/threonine-protein kinase Sgk1 (Homo sapiens, UniProt O00141); assay: Inhibition of human SGK by IMAP assay
T2 sequence (O00141 whole entry): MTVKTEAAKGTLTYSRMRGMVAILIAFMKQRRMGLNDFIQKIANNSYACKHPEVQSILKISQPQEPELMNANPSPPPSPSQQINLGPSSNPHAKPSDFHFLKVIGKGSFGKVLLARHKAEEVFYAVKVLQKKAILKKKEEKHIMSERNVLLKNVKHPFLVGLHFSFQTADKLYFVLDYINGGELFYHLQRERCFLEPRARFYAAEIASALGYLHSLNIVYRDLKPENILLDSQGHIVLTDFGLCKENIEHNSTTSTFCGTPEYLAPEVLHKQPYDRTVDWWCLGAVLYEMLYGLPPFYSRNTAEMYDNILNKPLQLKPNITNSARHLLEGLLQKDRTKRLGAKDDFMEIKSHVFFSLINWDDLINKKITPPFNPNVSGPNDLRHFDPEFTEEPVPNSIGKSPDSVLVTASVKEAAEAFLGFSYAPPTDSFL

[14] = biological target: Tyrosine-protein kinase Fyn (Homo sapiens, UniProt P06241); assay: Inhibition of human Fyn by IMAP assay
Ephrin type-B receptor 3 = biological target: T3, Ephrin type-B receptor 3 (Homo sapiens, UniProt P54753); assay: Inhibition of human EphB3 by IMAP assay
T3 sequence (P54753 whole entry): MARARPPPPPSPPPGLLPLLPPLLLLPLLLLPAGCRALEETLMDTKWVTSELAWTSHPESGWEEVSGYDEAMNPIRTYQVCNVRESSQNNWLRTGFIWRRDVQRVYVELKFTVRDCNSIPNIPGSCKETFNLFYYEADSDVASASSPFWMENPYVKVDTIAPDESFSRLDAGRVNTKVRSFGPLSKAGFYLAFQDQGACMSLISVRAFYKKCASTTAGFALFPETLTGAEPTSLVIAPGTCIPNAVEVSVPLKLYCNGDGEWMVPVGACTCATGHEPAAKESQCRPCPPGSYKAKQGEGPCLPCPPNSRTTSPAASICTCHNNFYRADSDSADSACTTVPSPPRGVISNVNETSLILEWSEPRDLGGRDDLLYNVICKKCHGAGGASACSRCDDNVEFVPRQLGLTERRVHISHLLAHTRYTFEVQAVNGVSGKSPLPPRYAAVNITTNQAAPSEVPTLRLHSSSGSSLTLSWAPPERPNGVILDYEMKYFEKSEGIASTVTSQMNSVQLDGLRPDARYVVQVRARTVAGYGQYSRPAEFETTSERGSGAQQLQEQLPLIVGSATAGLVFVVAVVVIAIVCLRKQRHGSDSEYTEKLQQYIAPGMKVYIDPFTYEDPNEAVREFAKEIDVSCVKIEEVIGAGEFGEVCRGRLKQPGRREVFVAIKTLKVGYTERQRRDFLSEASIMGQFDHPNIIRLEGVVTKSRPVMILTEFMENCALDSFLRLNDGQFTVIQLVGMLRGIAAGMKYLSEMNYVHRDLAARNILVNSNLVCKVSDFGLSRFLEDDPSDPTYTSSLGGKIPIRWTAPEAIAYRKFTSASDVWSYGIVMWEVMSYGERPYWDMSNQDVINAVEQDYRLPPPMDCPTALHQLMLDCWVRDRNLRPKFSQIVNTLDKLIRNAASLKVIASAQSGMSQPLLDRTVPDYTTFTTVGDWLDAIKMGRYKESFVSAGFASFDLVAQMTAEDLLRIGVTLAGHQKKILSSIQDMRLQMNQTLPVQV

[15] = biological target: CDC7/DBF4 (Cell division cycle 7-related protein kinase/Activator of S phase kinase) (Homo sapiens) (UniProt Q9UBU7+O00311); assay: Inhibition of Cdc7/Dbf4-mediated MCM2 phosphorylation in human HCT116 cells assessed as decrease in faster migration of protein at 20 uM after 18 hrs by Western blot analysis; assay type: cell-based; conditions: HCT-116
Method in brief: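 HCT116 cells were arrested with 100 nM nocodazole for 16 h and mitotic cells were collected by shake-off and washed. The resulting G1 cells were incubated with 20 µM compound or DMSO for 18 h. MCM2 and phospho-MCM2 were read by Western blot.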

HCT-116 = assay: Cytotoxicity against human HCT116 cells MTT assay; assay type: functional, cell-based
Method in brief: (§1)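 MTT viability assay on human colon cancer cell lines exposed in vitro across a compound concentration range. IC50 was taken from the dose-response.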

RKO = assay: Cytotoxicity against human RKO cells MTT assay; assay type: functional, cell-based; method in brief: as §1
SW480 = assay: Cytotoxicity against human SW480 cells MTT assay; assay type: functional, cell-based; method in brief: as §1

T1 sequence (Q9UBU7 whole entry): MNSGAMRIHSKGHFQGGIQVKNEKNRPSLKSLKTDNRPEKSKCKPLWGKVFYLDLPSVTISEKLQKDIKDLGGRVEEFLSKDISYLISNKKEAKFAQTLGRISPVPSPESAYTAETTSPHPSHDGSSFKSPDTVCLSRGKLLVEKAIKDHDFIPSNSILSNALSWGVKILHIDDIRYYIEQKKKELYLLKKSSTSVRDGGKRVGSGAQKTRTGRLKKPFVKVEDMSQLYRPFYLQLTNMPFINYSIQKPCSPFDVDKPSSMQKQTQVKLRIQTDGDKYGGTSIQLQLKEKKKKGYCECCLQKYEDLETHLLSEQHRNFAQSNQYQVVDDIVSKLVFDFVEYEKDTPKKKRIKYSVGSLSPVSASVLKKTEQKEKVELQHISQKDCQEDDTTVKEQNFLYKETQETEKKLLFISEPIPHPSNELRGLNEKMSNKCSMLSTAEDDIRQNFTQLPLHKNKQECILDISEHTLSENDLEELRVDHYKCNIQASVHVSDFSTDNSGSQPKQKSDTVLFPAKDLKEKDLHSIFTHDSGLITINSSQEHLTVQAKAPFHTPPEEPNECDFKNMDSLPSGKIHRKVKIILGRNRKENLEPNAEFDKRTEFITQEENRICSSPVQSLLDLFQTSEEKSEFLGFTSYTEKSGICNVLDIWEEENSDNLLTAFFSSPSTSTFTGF
T1 sequence (O00311 whole entry): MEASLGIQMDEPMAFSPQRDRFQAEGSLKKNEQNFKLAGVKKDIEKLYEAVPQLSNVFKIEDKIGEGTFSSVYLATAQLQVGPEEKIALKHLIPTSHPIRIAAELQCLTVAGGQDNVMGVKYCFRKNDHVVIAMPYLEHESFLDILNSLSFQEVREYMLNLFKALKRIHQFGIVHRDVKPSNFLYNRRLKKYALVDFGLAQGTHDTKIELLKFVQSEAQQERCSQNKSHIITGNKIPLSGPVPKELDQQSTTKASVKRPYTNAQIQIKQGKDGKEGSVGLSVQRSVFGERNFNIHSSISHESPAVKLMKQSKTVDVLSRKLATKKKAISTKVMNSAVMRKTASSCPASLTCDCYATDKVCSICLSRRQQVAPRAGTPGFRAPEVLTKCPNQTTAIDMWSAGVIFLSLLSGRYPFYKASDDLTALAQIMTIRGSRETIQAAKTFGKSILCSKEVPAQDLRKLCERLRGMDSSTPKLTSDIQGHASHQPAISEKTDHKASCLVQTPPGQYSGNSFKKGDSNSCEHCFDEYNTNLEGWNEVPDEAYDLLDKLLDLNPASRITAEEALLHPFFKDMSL
Mitogen-activated protein kinase 1, sequence (P28482 whole entry): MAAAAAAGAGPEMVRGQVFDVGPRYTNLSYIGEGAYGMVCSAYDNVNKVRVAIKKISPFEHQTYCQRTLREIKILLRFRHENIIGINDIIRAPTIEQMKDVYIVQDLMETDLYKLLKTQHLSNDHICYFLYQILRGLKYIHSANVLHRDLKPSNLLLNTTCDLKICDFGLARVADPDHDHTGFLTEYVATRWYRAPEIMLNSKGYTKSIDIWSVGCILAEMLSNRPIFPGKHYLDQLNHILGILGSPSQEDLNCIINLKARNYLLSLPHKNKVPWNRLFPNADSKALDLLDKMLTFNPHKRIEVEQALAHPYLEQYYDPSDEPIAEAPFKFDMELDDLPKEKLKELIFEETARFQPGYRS
RAC-alpha serine/threonine-protein kinase, sequence (P31749 whole entry): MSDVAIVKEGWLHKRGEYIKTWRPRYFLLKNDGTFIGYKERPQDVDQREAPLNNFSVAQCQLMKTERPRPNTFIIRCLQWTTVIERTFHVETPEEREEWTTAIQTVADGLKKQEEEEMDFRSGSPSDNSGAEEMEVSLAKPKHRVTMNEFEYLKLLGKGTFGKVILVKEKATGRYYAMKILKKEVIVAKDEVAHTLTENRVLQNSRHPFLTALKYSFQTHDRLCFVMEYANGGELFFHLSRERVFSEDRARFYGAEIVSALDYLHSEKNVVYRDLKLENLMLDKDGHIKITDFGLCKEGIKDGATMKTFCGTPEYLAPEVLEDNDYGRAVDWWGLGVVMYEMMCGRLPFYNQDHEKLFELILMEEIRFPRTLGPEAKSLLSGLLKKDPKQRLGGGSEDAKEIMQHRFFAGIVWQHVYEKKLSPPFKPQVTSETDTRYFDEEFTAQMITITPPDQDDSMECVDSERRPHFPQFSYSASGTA
Tyrosine-protein kinase Fyn, sequence (P06241 whole entry): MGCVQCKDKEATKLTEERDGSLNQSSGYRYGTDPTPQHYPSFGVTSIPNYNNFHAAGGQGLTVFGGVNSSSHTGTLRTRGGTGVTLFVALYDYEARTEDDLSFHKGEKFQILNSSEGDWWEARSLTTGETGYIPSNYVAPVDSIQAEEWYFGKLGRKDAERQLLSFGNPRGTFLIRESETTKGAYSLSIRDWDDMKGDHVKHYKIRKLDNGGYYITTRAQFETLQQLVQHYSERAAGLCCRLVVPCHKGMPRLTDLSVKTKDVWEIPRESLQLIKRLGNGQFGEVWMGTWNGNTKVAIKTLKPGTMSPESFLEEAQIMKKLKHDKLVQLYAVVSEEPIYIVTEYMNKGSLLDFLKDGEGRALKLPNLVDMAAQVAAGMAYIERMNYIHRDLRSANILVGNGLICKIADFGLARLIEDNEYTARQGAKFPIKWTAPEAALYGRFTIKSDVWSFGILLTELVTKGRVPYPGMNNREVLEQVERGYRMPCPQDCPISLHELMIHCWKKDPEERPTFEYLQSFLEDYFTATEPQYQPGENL
CDC7/DBF4 (Cell division cycle 7-related protein kinase/Activator of S phase kinase) (Homo sapiens), sequence (O00311 whole entry, looked up): as the sequence (O00311 whole entry) above
CDC7/DBF4 (Cell division cycle 7-related protein kinase/Activator of S phase kinase) (Homo sapiens), sequence (Q9UBU7 whole entry, looked up): as the sequence (Q9UBU7 whole entry) above
Protein kinase C delta type, sequence (Q05655 whole entry): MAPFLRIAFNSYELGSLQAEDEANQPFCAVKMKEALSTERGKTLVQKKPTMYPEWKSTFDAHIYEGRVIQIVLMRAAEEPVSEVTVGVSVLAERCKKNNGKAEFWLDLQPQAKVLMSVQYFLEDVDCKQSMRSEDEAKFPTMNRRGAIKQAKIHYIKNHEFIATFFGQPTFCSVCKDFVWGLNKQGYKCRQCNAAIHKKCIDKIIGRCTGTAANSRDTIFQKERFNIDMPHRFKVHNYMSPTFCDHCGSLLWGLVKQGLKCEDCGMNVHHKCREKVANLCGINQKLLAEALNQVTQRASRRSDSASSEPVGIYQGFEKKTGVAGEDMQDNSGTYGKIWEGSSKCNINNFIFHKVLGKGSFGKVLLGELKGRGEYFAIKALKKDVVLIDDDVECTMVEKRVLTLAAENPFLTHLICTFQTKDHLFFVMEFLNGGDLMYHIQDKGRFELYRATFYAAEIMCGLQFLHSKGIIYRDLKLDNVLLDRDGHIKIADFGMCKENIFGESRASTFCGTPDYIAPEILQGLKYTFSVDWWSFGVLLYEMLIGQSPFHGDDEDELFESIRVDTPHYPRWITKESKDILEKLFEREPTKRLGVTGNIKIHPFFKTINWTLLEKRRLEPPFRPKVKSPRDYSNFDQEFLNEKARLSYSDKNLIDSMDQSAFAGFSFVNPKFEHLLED
Cyclin-dependent kinase 1/cyclin B1, sequence (P06493 whole entry): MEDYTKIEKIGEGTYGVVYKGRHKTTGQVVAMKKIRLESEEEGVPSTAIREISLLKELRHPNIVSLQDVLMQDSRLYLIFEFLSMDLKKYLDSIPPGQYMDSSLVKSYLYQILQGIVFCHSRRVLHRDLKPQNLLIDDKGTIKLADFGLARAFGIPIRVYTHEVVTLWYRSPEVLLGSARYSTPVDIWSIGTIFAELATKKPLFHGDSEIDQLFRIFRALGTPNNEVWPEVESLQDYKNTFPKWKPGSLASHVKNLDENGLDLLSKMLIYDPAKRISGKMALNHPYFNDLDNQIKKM
Cyclin-dependent kinase 1/cyclin B1, sequence (P14635 whole entry, further chain): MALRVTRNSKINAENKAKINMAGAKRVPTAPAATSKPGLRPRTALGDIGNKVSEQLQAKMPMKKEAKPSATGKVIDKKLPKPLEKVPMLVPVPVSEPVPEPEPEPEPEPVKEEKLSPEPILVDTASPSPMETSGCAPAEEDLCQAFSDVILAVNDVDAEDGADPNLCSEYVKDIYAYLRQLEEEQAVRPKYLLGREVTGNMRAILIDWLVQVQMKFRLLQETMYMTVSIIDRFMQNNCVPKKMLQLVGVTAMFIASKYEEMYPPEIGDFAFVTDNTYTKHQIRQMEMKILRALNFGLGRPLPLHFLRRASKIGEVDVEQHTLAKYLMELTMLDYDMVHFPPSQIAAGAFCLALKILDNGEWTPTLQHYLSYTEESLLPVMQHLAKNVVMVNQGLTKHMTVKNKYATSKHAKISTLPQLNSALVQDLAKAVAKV

Ki [1] [nM] | Papp [2] [×10⁻⁶ cm/s] | solubility [3] [µg/mL] | IC50 [4] [nM] | Compound | also measured
1200 | > 20 | < 30 | 12000 | Nc1ncnc2c1sc1ncccc12 | –
> 3000 | > 20 | < 30 | > 30000 | Cc1cc(C)c2c(n1)sc1c(Nc3ccccc3)ncnc12 | –
900 | > 20 | < 30 | 9000 | Nc1ncnc2c1sc1ncc(-c3ccccc3)cc12 | –
5 | > 20 | < 30 | 50 | Cc1c2c(nc3sc4c(N)ncnc4c13)CCC2 | –
1000 | > 20 | < 30 | 10000 | CCOC(=O)c1cc2c(nc1C)sc1c(N)ncnc12 | –
0.5 | > 20 | < 30 | 5 | Cc1nc2sc3c(N)ncnc3c2c2c1CCCC2 | –
400 | > 20 | < 30 | 4000 | Nc1ncnc2c1sc1nc(C3CC3)cc(C(F)(F)F)c12 | –
> 3000 | > 20 | < 30 | > 30000 | CNc1ncnc2c1sc1nc(C)cc(C)c12 | –
> 3000 | > 20 | < 30 | > 30000 | Cc1cc(C)c2c(n1)sc1c(N(C)C)ncnc12 | –
– | > 20 | < 30 | – | Cc1cc(C)c2c(n1)sc1c(N)ncnc12 | –
4 | > 20 | < 30 | 40 | Cc1nc2sc3c(N)ncnc3c2c(C)c1C | –
2 | > 20 | < 30 | 20 | C=CCc1c(C)nc2sc3c(N)ncnc3c2c1C | Ki [5]: > 5000 nM; Ki [6]: > 5000 nM; Ki [7]: > 5000 nM; Ki [8]: > 5000 nM; Ki [9]: 1100 nM; Ki [10]: > 5000 nM; Ki [11]: > 5000 nM; Ki [12]: > 5000 nM; Ki [13]: > 5000 nM; Ki [14]: > 5000 nM; Ki (Ephrin type-B receptor 3): > 5000 nM; Activity [15]: Active; IC50 (HCT-116): 8300 nM; IC50 (RKO): 6600 nM; IC50 (SW480): 9600 nM
200 | > 20 | < 30 | 2000 | Cc1nc2sc3c(N)ncnc3c2c(C)c1Cc1ccccc1 | –
1 | > 20 | < 30 | 10 | CCc1c(C)nc2sc3c(N)ncnc3c2c1C | –
2 | > 20 | < 30 | 20 | Cc1c2c(nc3sc4c(N)ncnc4c13)CCCC2 | –
3 | > 20 | < 30 | 30 | Cc1nc2sc3c(N)ncnc3c2c2c1CCC2 | –
